# Assay outcomes from PubChem BioAssay.
# CHRM5 PAM – potentiates acetylcholine response at human M5 receptor; 0.3% of 360,000 active; activation, % at 3 µM; CHO-K1 hM5, Fluo-8 calcium, ACh EC20 PAM; 0% = ACh EC20, 100% = ACh EC100; AID 624038; P08912;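 active = activation above the run cutoff, the mean activation of all test compounds plus 3 SD, cut at about 18% in these data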
# Target sequence (P08912 whole entry, looked up): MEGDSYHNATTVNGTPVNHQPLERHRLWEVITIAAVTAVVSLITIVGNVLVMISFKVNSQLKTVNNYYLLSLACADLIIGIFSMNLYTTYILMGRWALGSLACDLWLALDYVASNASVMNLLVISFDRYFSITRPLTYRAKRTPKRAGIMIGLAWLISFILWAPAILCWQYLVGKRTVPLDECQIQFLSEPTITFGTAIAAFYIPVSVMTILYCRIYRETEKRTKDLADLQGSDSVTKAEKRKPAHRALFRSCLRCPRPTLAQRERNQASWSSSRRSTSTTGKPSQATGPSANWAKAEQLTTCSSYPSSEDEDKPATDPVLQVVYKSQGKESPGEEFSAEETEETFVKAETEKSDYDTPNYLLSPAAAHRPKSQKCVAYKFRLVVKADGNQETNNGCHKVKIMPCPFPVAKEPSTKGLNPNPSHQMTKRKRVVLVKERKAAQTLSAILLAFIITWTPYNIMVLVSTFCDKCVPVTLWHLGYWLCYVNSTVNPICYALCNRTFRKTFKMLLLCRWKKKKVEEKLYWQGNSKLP
#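 System: CHO-K1 hM5 cells. Reagent: acetylcholine, EC20 level. Compound dosing: single dose, 3 µM nominal final test concentration. Timing: Post-acetylcholine fluorescence recording 140 s. Detection: Fluo-8 calcium fluorescence. Read-out: % activation, ACh-normalized. Benchmarks: ACh EC20 and EC100 wells. Repeats: singlicate, one well per test compound.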
# M5 ag – agonists of human muscarinic M5 receptor (CHRM5) | P08912 | CHO-K1 hM5 cells, Fluo-8 calcium fluorescence; 0% DMSO wells, 100% maximal acetylcholine response | activation, % at 3 µM | 0.19% of 360,000 active;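 active = activation above the run's mean over test compounds plus 3 SD, cut at about 23% in these data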;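 also: signal is peak over basal fluorescence ratio across the kinetic read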
# M5 antag – CHRM5 antagonism in calcium assay; inhibition, % at 3 µM; CHO-hM5 cells, Fluo-8 calcium fluorescence, ACh EC80; 0.59% of 360,000 active; AID 624040; P08912;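 active = inhibition above a per-plate cutoff, the mean of that plate's test compounds plus 3 SD, cut at about 27% in these data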;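 also: 0% = acetylcholine EC80 with DMSO and 100% = DMSO without agonist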
# M4 ag – CHRM4 agonism in calcium assay; P08173; CHO-K1 hM4/Gqi5, Fluo-8 calcium fluorescence; vehicle 0%, full acetylcholine response 100%; activation, % at 3 µM; 0.14% of 360,000 active;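 active = activation above the run mean over all test wells plus 3 SD, cut at about 32% in these data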;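 also: peak over basal fluorescence ratio per well then scaled between controls; 0% = DMSO wells and 100% = acetylcholine at EC100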
# M4 antag – CHRM4 antagonism in calcium assay | P08173 | CHO-hM4 cells, ACh EC80, Fluo-8 calcium fluorescence | inhibition, % at 3 µM | 0.73% of 360,000 active | AID 624125;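 active = inhibition above its plate's cutoff, the mean inhibition of sample wells plus 3 SD, cut at about 27% in these data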;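 also: 0% = acetylcholine EC80 with DMSO and 100% = DMSO without agonist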
# M4 PAM – CHRM4 positive allosteric modulation; CHO-K1 hM4/Gqi5, Fluo-8 calcium fluorescence, ACh EC20; 0% = ACh EC20, 100% = maximal ACh; activation, % at 3 µM; 0.4% of 360,000 active; AID 624126;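 active = activation above its plate's cutoff, the mean activation of sample wells plus 3 SD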
# * = called active by the depositor; + = active, no number. The list is not random: actives were taken first. Their share in the collection is about 1.8%.
SMILES,CHRM5 PAM,M5 ag,M5 antag,M4 ag,M4 antag,M4 PAM
CCN(Cc1cnn(C)c1)C(=O)c1ccc2nc(Cc3cccc(Cl)c3)oc2c1,-3,1,11,0,7,0
Cc1ccccc1C(=O)N=c1ccn(-c2nc3ccccc3nc2NS(=O)(=O)c2ccccc2)cc1,0,-5,12,1,-3,0
O=Cc1ccc(-c2ccccc2C(=O)O)o1,-5,0,11,1,2,1
Cc1ccc(CN2CC(N3CCN(C)CC3)CS2(=O)=O)cc1 (stereo not given),3,-2,0,1,-5,9
CC1=C(C(=O)N(C(C)C)C(C)C)CC(CC(=O)NCc2ccco2)C(=O)N1Cc1ccc(F)cc1 (stereo not given),-3,-1,7,-1,-13,6
O=C(CSc1nc2ccccc2o1)Nc1ccc(N2CCOCC2)c(Cl)c1,-14,7,28*,13,16,-7
CCOC(=O)C1(Cc2cccc(Cl)c2)CCCN(C(=O)CCOC)C1 (stereo not given),6,1,-10,2,-15,24*
CCOC(=O)C1CCCN(C(=O)c2[nH]c(C(F)(F)F)nc2-c2ccccc2)C1 (stereo not given),5,6,1,1,-10,4
N#C/C(=C/c1ccc(N2CCOCC2)o1)C(=O)Nc1ccccc1,-21,43*,27*,54*,13,-16
S=C1NC[C@H](CC2CCCCC2)N1CCCCC1CCCCC1,4,3,6,1,-10,13
COCCNC(=O)c1cccc2c(-c3ccnn3C)coc12,-5,1,0,0,-5,1
CCCc1ccc2oc(C(=O)N(Cc3nccn3C)C(C)C)c(C)c2c1,10,-2,-1,2,-28,17*
Cc1cccc(OCC(O)CN2CCOCC2)c1 (stereo not given),-2,3,6,1,-2,4
COc1ccc(S(=O)(=O)/N=C2/C=CC(=O)C(C)=C2C)cc1,1,0,2,1,2,5
CC[N+](C)(C)CC/C=C1/c2ccccc2Sc2ccc(Cl)cc21,-35,-20,99*,1,96*,-17
Cc1cccc(C)c1NC(=O)CNCC(=O)Nc1c(C)cccc1C,0,-3,6,0,1,-3
COc1cccc(CNC(=O)c2ccccc2SCC(=O)N2CCCC2)c1,-6,2,5,5,3,-5
Cc1ccc(C2CC(c3ccccc3)=NN2C(=S)Nc2ccccc2)o1 (stereo not given),2,4,-2,7,39*,-11
CCN(CC)CCNC(=O)c1ccc(NC(=O)c2cccc(S(=O)(=O)N3CCCCCC3)c2)cc1,-43,-11,79*,1,79*,-15
CC(C)(C)n1nnnc1C(c1cccs1)N1CCN(C/C=C/c2ccccc2)CC1 (stereo not given),-22,-8,28*,-1,13,-14
Cc1ccc([C@H]2C[C@H](n3cc(C4CC4)nn3)[C@@H](O)CN2Cc2cccs2)cc1,0,4,-2,0,-24,5
CC(NC(=O)Nc1ccc([N+](=O)[O-])cc1)C(c1ccccc1)N1CCOCC1 (stereo not given),-8,31*,3,76*,-4,0
O=C(NCCCn1ccnc1)C(=O)NC1CCCCC1,19*,-1,0,0,-1,10
O=C1CCN(Cc2ccccc2)C(=O)N1,7,2,3,1,-4,12
Cc1ccc2c(c1)N(CC(=O)NC1CCCC1)C(=O)c1cccnc1O2,-4,2,1,2,-12,2
SMILES,CHRM5 PAM,M5 ag,M5 antag,M4 ag,M4 antag,M4 PAM
CCN(CC)CCNC(=O)c1ccc(NC(=O)c2cc(S(=O)(=O)N3CCCCC3)ccc2C)cc1,-38,-10,36*,1,69*,-16
CCCCN(CCCC)c1cn[nH]c(=O)c1Cl,-26,-13,11,-1,43*,-13
CCC(C)Sc1ccc(-c2nc3ccc(C)cn3c2NCc2ccccc2)cc1OC (stereo not given),-38,-7,24,10,44*,-5
COc1ccc(OCC(=O)NNC(=S)NC(=O)C2CC2)cc1,-2,-4,-6,0,-11,9
O=C(NCc1cccs1)c1ccc2sc([C@@H]3O[C@H](CO)[C@H](O)[C@H](O)[C@H]3O)nc2c1,7,1,-7,1,-14,16*
C=CCN(CC=C)Cc1cc(=O)oc2cc(C)c(Cl)cc12,-2,1,-2,-3,-3,0
N#Cc1ccc(/C=C/C(=O)c2ccc3c(c2)OCO3)cc1,-8,-6,-16,1,-19,17*
Cc1ccc(C)c(NC(=O)C(c2ccccc2)N2CCN(CC(=O)N3CCOCC3)CC2)c1 (stereo not given),-1,0,5,4,-4,-1
O=C(Nc1nc2ccccc2n1CCN1CCOCC1)c1ccc(COc2ccccc2Br)o1,-13,-4,18,8,43*,-8
Cc1cc(C)nc(Nc2ncc(O)n2-c2ccccc2)n1,1,0,2,1,9,-7
Cc1ncc(CN2CCCC(C(=O)Nc3ccc(-c4ccco4)cc3)C2)n1C (stereo not given),-3,-8,6,1,31*,-12
C1=CN2CCC1C(c1ccccc1)C2 (stereo not given),-15,3,74*,3,36*,-11
Cc1ccc(S(=O)(=O)NC2=NCN(C(C)C)CN2)cc1,4,2,-4,2,-10,7
Cc1ccc(C(=O)N2CCC3(CC2)NCCc2[nH]cnc23)cc1C,0,-1,-8,3,-1,17*
Cc1cccc(C=Nc2ccc3c4c(cccc24)CC3)c1O,-9,34*,24,23,26,-12
CCCCCNC(=O)C(c1ccc(OC)cc1)n1c(=O)c(-c2cc3ccccc3[nH]2)nc2ccccc21 (stereo not given),2,1,-7,1,-16,-1
